In ChEMBL document CHEMBL4118094, “Structure-Guided Design and Initial Studies of a Bifunctional MEK/PI3K Inhibitor (ST-168)” (ACS Med Chem Lett, 2017):
Calls of active or inactive are those of the source. The calls are words filed in the database; no cut-off is given here.

What was measured:
A-375 [1] = assay: Antiproliferative activity against human A375 spheroids at 20 uM after 72 hrs by calcein AM/ethidium homodimer 1 staining based fluorescence microscopy; assay type: functional, cell-based
In short: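 A375 melanoma spheroids exposed 72 h to compound at 20 µM; then stained with calcein AM (live, green) and ethidium homodimer-1 (dead, red). Read by fluorescence microscopy. Replicate experiments, representative images.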

[2] = molecular target: PI3-kinase p110-delta/p85-alpha (Homo sapiens, UniProt O00329); assay: Inhibition of recombinant human full length His-tagged PI3K p110delta/p85alpha expressed in baculovirus expression system coexpressing PIK3R1 by TR-FRET assay
Chain of PI3-kinase p110-delta/p85-alpha (P27986 whole entry, canonical isoform): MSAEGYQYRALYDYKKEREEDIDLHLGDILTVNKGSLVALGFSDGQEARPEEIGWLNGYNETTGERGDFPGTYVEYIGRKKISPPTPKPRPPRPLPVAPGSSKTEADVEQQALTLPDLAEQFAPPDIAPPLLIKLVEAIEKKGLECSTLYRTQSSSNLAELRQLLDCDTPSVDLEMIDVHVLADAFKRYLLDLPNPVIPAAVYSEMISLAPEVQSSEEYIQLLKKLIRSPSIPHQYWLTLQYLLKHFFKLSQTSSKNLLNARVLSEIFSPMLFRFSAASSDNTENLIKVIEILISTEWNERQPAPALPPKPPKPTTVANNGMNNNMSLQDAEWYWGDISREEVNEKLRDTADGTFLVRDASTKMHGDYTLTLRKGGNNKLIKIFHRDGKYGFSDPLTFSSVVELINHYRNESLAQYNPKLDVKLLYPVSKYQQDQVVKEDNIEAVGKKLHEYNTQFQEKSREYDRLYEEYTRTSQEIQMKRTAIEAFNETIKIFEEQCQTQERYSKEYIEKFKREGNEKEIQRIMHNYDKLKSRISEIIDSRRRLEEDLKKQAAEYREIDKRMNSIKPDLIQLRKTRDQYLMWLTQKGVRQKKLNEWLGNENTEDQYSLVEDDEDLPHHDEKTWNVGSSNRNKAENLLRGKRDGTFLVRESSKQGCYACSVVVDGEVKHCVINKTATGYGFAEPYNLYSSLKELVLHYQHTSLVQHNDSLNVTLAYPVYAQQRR
Chain of PI3-kinase p110-delta/p85-alpha (O00329 whole entry, canonical isoform): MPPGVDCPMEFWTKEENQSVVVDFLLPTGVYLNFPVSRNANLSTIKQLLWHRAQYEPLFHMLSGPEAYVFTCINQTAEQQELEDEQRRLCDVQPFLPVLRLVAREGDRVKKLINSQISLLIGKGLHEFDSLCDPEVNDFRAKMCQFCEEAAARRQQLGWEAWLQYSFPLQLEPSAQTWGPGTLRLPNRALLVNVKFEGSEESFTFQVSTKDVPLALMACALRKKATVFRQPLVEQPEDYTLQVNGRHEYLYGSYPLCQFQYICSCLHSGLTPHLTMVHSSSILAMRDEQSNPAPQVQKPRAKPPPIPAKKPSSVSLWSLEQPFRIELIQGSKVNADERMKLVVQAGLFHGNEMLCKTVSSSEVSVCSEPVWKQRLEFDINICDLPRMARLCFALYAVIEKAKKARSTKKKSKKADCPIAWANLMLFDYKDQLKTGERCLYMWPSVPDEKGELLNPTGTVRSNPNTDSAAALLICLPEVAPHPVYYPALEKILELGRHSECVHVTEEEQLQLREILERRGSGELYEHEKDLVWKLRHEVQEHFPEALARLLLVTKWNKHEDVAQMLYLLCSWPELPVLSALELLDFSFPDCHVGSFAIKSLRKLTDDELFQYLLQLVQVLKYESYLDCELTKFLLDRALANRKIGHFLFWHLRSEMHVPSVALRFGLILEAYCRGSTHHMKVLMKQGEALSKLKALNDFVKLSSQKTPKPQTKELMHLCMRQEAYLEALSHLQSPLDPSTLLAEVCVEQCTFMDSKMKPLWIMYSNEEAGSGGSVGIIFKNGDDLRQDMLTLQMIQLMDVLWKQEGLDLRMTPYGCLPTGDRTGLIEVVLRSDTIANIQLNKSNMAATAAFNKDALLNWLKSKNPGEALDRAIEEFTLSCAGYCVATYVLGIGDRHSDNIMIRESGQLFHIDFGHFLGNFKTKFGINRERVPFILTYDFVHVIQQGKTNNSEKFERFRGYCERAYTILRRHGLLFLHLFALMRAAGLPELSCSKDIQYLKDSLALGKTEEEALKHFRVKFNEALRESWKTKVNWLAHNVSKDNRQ
In short: (§1)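 PI3K isoform activity by fluorescence-based Adapta TR-FRET kinase assay. Values are the average of 3 experiments, each run in duplicate, given as mean ± SEM.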

[3] = molecular target: PI3-kinase p110-alpha/p85-alpha (Homo sapiens, UniProt P42336); assay: Inhibition of recombinant human full length His-tagged PI3K p110alpha/p85alpha expressed in baculovirus expression system coexpressing PIK3R1 by TR-FRET assay; in short: as §1
Chain of PI3-kinase p110-alpha/p85-alpha (P27986 whole entry): as the sequence (P27986 whole entry, canonical isoform) above
Chain of PI3-kinase p110-alpha/p85-alpha (P42336 whole entry): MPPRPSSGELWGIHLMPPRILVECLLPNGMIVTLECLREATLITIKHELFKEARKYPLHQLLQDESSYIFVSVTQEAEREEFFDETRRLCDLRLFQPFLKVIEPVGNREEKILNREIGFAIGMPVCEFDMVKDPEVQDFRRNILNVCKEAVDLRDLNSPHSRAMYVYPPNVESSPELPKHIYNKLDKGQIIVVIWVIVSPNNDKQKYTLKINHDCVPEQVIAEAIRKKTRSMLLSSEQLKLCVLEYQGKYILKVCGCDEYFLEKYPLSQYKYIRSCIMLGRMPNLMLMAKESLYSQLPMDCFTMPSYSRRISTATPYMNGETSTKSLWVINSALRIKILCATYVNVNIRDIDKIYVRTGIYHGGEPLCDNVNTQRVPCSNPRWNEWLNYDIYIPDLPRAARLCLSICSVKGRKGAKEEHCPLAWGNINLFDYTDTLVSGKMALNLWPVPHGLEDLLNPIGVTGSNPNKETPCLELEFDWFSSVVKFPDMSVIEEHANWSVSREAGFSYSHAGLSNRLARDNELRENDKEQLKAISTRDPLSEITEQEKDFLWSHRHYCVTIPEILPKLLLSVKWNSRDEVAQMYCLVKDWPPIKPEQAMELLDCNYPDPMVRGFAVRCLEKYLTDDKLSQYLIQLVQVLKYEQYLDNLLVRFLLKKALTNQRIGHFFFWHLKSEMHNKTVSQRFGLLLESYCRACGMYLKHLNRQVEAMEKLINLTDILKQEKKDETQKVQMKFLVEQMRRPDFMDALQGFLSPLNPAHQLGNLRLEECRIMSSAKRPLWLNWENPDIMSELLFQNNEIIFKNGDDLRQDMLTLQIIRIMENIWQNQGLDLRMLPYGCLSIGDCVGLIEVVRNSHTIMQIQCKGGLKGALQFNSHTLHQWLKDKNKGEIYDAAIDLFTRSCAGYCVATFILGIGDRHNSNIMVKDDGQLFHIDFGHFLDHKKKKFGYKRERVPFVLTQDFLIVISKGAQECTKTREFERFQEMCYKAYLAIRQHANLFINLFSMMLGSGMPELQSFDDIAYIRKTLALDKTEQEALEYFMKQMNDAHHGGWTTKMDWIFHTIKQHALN

[4] = molecular target: T1, Dual specificity mitogen-activated protein kinase kinase 1 (Homo sapiens, UniProt Q02750); assay: Inhibition of MEK1 in human A375 cell lysate assessed as reduction in ERK1/2 phosphorylation at Thr202/Tyr204 at 20 uM after 1 hr by Western blot analysis
T1 sequence (Q02750 whole entry): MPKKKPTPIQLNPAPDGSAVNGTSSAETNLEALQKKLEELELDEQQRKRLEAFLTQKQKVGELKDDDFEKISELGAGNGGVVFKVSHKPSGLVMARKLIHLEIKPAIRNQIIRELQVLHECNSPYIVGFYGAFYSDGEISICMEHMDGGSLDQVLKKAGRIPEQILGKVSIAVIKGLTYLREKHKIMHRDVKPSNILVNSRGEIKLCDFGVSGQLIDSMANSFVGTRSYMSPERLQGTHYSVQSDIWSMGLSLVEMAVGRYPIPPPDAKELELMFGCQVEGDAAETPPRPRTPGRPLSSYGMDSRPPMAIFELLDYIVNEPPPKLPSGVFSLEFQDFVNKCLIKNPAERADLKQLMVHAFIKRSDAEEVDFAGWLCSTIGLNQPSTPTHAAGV
In short: (§2)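 A375 cells (constitutive MEK1/PI3K pathway activation) incubated 1 h with compound at 20 µM against equimolar DMSO. Lysates immunoblotted: ERK1/2 phosphorylation for MEK1 activity, AKT Ser473 phosphorylation for PI3K activity.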

Homo sapiens = species on record: Homo sapiens; assay: Inhibition of PI3K in human A375 cell lysate assessed as reduction in Akt phosphorylation at Ser473 residue at 20 uM after 1 hr by Western blot analysis; in short: as §2
A-375 [5] = assay: Antitumor activity against human A375 cells xenografted in athymic Foxn1nu mouse assessed as tumor growth inhibition at 400 mg/kg, qd administered via oral gavage for 42 days measured twice per week by MRI imaging analysis; assay type: functional, organism-based
In short: (§3)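 Nude mice inoculated in the flank with 5 x 10^6 A375 cells in 100 µl. Dosing began once tumors exceeded 100 mm3, after randomization. Daily oral gavage at 400 mg/kg until sacrifice at 42 days; vehicle was 200 µl OraPlus. Tumor growth followed by MRI twice per week.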

[6] = molecular target: T1, Dual specificity mitogen-activated protein kinase kinase 1; assay: Inhibition of recombinant human GST-tagged MEK1 expressed in baculovirus infected Sf9 insect cells using inactive ERK2 as substrate preincubated for 30 mins followed by substrate addition measured after 2 hrs by kinase-glo reagent based bioluminescence assay
A-375 [7] = assay: Antitumor activity against human A375 cells xenografted in athymic Foxn1nu mouse assessed as tumor growth inhibition at 400 mg/kg, qd administered via oral gavage measured after 35 days by MRI imaging analysis; assay type: functional, organism-based; in short: as §3

SMILES	Activity (A-375 [1])	IC50 [2] [nM]	IC50 [3] [nM]	inhibition [4]	inhibition (Homo sapiens)	TGI (A-375 [5])	IC50 [6] [nM]	TGI (A-375 [7])
O=C(NOCCOCCOCCOCCN1CCN(c2nc(N3CCOCC3)nc(-n3c(C(F)F)nc4ccccc43)n2)CC1)c1ccc(F)c(F)c1Nc1ccc(I)cc1F	Active	942	191	Active	Active	Active	398	–
NOCCOCCOCCOCCC(=O)N1CCN(c2nc(N3CCOCC3)nc(-n3c(C(F)F)nc4ccccc43)n2)CC1	–	1.3	11.5	–	–	–	–	–
O=C(NOCCOCCOCCOCCC(=O)N1CCN(c2nc(N3CCOCC3)nc(-n3c(C(F)F)nc4ccccc43)n2)CC1)c1ccc(F)c(F)c1Nc1ccc(I)cc1F	Active	41.7	69.2	Active	Active	–	182	Active
CC(=O)N1CCN(c2nc(N3CCOCC3)nc(-n3c(C(F)F)nc4ccccc43)n2)CC1	–	2.9	8.2	–	–	–	–	–
FC(F)c1nc2ccccc2n1-c1nc(N2CCNCC2)nc(N2CCOCC2)n1	–	142	180	–	–	–	–	–
